Assay outcomes as filed in PubChem BioAssay.
Most compounds without a hit are left out; they make up all but 1.8% or so of the library.
UHRF1 MBD2 ctr = UHRF1 methylated DNA binding inhibitors, primary screen, counter-screen for MBD2 inhibitor project, biochemical, TR-FRET, human UHRF1, single concentration. E3 ubiquitin-protein ligase UHRF1 (Homo sapiens), Q96T88. UHRF1 binding to methylated oligo. inhibition, % at 4.4 µM. 370,000 tested, 0.75% active;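 further: UHRF1 SRA domain binding a hemimethylated CpG hairpin DNA probe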
Target sequence (Q96T88 whole entry, looked up, the tested form may be a part): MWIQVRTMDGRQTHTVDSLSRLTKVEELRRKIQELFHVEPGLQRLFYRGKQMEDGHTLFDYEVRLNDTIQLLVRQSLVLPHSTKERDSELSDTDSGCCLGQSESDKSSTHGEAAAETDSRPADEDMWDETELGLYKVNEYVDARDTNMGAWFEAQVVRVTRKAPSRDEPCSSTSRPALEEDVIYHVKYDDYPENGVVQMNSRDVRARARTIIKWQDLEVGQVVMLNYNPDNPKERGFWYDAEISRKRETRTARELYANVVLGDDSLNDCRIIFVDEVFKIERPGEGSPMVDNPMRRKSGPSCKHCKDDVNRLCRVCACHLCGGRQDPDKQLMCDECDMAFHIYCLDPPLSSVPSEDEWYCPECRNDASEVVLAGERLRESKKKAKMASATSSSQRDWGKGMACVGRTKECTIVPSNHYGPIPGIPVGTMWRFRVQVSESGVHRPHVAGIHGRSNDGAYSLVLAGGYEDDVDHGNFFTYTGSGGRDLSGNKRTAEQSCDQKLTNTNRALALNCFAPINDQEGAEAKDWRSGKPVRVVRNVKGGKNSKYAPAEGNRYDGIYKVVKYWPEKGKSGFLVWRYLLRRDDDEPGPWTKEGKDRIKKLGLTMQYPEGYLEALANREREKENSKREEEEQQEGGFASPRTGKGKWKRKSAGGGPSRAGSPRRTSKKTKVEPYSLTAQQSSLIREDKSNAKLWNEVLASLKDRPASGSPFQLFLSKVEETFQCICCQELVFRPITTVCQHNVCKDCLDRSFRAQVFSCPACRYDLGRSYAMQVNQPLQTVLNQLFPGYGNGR
LEDGF integ inh = blockers of LEDGF/p75-dependent integrase strand transfer – biochemical, TR-FRET, high throughput, primary screen. HIV-1 integrase (with human LEDGF/p75). TR-FRET IN-LEDGF/p75 DNA integration, Eu/Cy5. inhibition, % at 3.7 µM. 370,000 tested, 0.64% active. AID 743269, 2014;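 active means inhibition above the screen-wide mean plus 3 SD, cut at about 13% in these data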;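 further: signal is the Cy5 over europium emission ratio at 671 and 618 nm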
TDP2 inh = human TDP2 enzyme inhibitors, primary screen, biochemical, epi absorbance, recombinant enzyme; Tyrosyl-DNA phosphodiesterase 2 (Homo sapiens), O95551; T5PNP hydrolysis, p-nitrophenol absorbance 415 nm; inhibition, % at 12.8 µM; 370,000 tested, 0.34% active; AID 720702, 2013;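 active means inhibition above the mean of all tested compounds plus 3 SD, set per campaign, cut at about 25% in these data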
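Assay system: Recombinant human TDP2 | Quantity: 120 nM TDP2 per well | Incubation: 2 h at 37 °C | Signal: Epi absorbance | Evaluation: Percent inhibition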
MBD2 DNA inh = inhibitors of MBD2 binding to methylated DNA, primary screen, biochemical, TR-FRET, DNA-binding domain, human. Methyl-CpG-binding domain protein 2 (Homo sapiens), Q9UBB5. AID 686964, 2013. 370,000 tested, 0.31% active. inhibition, % at 4.4 µM. MBD2 binding to methylated oligonucleotide; in the data active means inhibition above about 13%
core dimer inh = inhibitors of HCV core protein dimerization, primary screen, biochemical, TR-FRET, high-throughput | TR-FRET GST/Flag-core106 dimerization, 1536-well | inhibition, % at 5 µM | 300,000 tested, 0.33% active | AID 1899, 2009;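 active means inhibition above the mean of all tested compounds plus 3 SD, set per screening campaign, cut at about 45% in these data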
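Assay system: tagged HCV core106 pair (GST and Flag); medium: KF-containing HEPES buffer, pH 7.45, DTT, CHAPS, BSA; also added: Eu donor and XL665 acceptor anti-tag antibodies; dosing: 5 µM single dose; timing: compound-protein-antibody incubation 4 h at 22.5 °C; signal: TR-FRET 671 and 617 nm emission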
UHRF1 DNA bind = UHRF1 methylated DNA binding inhibitors, counter-screen for MBD2 inhibitor project, biochemical, TR-FRET, human UHRF1; shares compounds with MBD2 DNA inh; UHRF1 binding to methylated oligonucleotide; inhibition, % at 4.4 µM; 1,000 tested, 25% active; AID 720530, 2013;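 further: UHRF1 SRA domain binding a labeled hemimethylated CpG hairpin DNA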
MBD2 confirm = inhibitors of MBD2 binding to methylated DNA, confirmation, biochemical, TR-FRET, DNA-binding domain, human. TR-FRET MBD2-DBD binding to methylated oligonucleotide. inhibition, % at 4.4 µM. AID 720531, 2013. shares compounds with MBD2 DNA inh. 1,000 tested, 26% active; in the data active means inhibition above about 14%
TDP2 inh conf = human TDP2 enzyme inhibitors, retest, confirmation, biochemical, epi absorbance, recombinant enzyme | 1,100 tested, 22% active | AID 743263, 2014 | shares compounds with TDP2 inh | inhibition, % at 12.8 µM | absorbance read-out; in the data active means inhibition above about 25%
Of the large screens only hits and unclear results are named; the others gave an inactive call (follow-up assays come after a bar, where shown). Unless noted, no stated cut-off is given here; in the data, active means inhibition above about 21%; inactive means the rest.

COc1ccc(/C=C2/C(=O)N(c3ccccc3)N=C2C)cc1Br	TDP2 inh 70.1, MBD2 DNA inh 15.2 | UHRF1 DNA bind inactive | MBD2 confirm inactive | TDP2 inh conf 27.3
CCCCN1CC(COCc2ccccc2)Oc2cccc(Oc3ccc(OC)cc3)c2S1(=O)=O (configuration not stated)	none (no result: core dimer inh)
O=C(c1ccccc1Cl)N1CCC(Oc2cccnc2)CC1	none (no result: core dimer inh)
Cc1[nH][nH]c(=O)c1C(c1cc(Br)ccc1O)c1c(C)[nH][nH]c1=O	TDP2 inh 29.9, MBD2 DNA inh 53.4 | UHRF1 DNA bind inactive | MBD2 confirm inactive | TDP2 inh conf inactive
CNC(=O)c1c(NC(=O)c2ccc(S(=O)(=O)N3CCCCC3)cc2)sc2c1CCN(C(C)C)C2	MBD2 DNA inh 16 | UHRF1 DNA bind inactive | MBD2 confirm inactive
CCOC(=O)CC[C@H](NC(=O)[C@@H]1CC=C[C@@H]2CCN(Cc3ccc(Cl)cc3)C(=O)[C@@H]21)C(=O)OCC	none (no result: core dimer inh)
CCCNC(=O)N1CC[C@H]2[C@@H]1c1cc(-c3ccc(F)cc3)ccc1N(C)[C@H]2CO	none (no result: core dimer inh)
CC1=NN(c2ccccc2)C(=O)/C1=C/c1ccc(-c2ccc(C)c(C(=O)O)c2)o1	none
CCCCn1c(NC(=O)c2ccccc2)c(C#N)c2nc3ccccc3nc21	TDP2 inh 84.2, MBD2 DNA inh 24.4 (no result: core dimer inh) | UHRF1 DNA bind inactive | MBD2 confirm 16.6 | TDP2 inh conf 85.2
CCN(c1ccccc1)S(=O)(=O)c1cc(C(=O)O)ccc1C	UHRF1 MBD2 ctr 60, MBD2 DNA inh 25 | UHRF1 DNA bind 51 | MBD2 confirm 27
Cc1ccc(CC(=O)Nc2cccc(C)n2)cc1	MBD2 DNA inh 15 | UHRF1 DNA bind inactive | MBD2 confirm inactive
O=c1c(O)cccc2cc(O)c(O)c(O)c12	UHRF1 MBD2 ctr 93.7, LEDGF integ inh 88.3, TDP2 inh 28.5, MBD2 DNA inh 86.9 | UHRF1 DNA bind 94.5 | MBD2 confirm 91.0 | TDP2 inh conf inactive
CCC(C(=O)O)N1C(=O)/C(=C/c2cccn2C)SC1=S (configuration not stated)	none
O=C1NC(=S)S/C1=C\C=C\c1ccc([N+](=O)[O-])o1	UHRF1 MBD2 ctr 94.5, LEDGF integ inh 81.4, TDP2 inh 30.2, MBD2 DNA inh 74.2 (no result: core dimer inh) | UHRF1 DNA bind 90.4 | MBD2 confirm 47.4 | TDP2 inh conf inactive
COc1ccc(Cc2nnc(NC(=O)C3CCCO3)s2)cc1 (configuration not stated)	MBD2 DNA inh 15 | UHRF1 DNA bind inactive | MBD2 confirm inactive
OCCN(CCO)c1ncnc2c1sc1nc(N3CCOCC3)c3c(c12)CCCC3	none
CCC(=O)OCC(=O)Nc1ccc(OC)cc1[N+](=O)[O-]	none
COc1ccc(CNC(=O)O[C@H]2CN(C(=O)OC(C)C)N(C(=O)OC(C)C)[C@@H]3CN(S(=O)(=O)c4ccc(C)cc4)C[C@]23O)cc1OC	none (no result: core dimer inh)
NC(=S)N=Nc1c(O)cc(O)c2[nH]c(=O)ccc12	UHRF1 MBD2 ctr 42.2, LEDGF integ inh 29.6, TDP2 inh 51.8, MBD2 DNA inh 14.6 (no result: core dimer inh) | UHRF1 DNA bind inactive | MBD2 confirm inactive | TDP2 inh conf 44.0
